Results as given in ChEMBL document CHEMBL1255521, “Identification and optimization of substituted 5-aminopyrazoles as potent and selective adenosine A1 receptor antagonists” (Bioorg Med Chem Lett, 2010).
Activity calls are given as the source filed them. The calls are words filed in the database; no cut-off is given here.

Legend:
[1] = target: T1, Adenosine receptor A1 (Homo sapiens, UniProt P30542); assay: Antagonist activity at adenosine A1 receptor by cAMP assay; format: functional
T1 sequence (P30542 whole entry): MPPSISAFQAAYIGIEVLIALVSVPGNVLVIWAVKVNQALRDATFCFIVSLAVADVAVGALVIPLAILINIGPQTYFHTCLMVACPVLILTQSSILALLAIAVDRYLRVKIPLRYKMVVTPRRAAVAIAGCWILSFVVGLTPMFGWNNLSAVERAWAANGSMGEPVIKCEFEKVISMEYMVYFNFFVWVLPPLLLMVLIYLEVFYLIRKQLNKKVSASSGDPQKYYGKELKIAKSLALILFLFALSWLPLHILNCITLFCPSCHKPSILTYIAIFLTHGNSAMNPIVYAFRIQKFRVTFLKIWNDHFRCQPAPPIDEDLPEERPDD
Method in brief: (§1)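 cAMP functional assay run in antagonist mode at each receptor subtype, with IC50 values reported as means of three experiments.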

[2] = target: Adenosine receptor A2a (Homo sapiens, UniProt P29274); assay: Antagonist activity at adenosine A2A receptor by cAMP assay; format: functional; method in brief: as §1
[3] = target: T2, Adenosine receptor A2b (Homo sapiens, UniProt P29275); assay: Antagonist activity at adenosine A2B receptor by cAMP assay; format: functional; method in brief: as §1
T2 sequence (P29275 whole entry): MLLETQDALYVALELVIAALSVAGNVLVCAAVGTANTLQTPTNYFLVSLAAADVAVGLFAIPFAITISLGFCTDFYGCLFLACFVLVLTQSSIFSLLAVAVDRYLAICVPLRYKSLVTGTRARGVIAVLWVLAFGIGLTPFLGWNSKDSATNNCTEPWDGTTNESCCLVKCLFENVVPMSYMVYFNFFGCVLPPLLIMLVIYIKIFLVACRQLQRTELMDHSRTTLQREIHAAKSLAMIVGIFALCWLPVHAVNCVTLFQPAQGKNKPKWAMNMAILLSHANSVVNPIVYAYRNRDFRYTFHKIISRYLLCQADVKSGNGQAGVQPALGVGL

[4] = target: T3, Adenosine receptor A3 (Homo sapiens, UniProt P0DMS8); assay: Antagonist activity at adenosine A3 receptor by cAMP assay; format: functional; method in brief: as §1
T3 sequence (P0DMS8 whole entry): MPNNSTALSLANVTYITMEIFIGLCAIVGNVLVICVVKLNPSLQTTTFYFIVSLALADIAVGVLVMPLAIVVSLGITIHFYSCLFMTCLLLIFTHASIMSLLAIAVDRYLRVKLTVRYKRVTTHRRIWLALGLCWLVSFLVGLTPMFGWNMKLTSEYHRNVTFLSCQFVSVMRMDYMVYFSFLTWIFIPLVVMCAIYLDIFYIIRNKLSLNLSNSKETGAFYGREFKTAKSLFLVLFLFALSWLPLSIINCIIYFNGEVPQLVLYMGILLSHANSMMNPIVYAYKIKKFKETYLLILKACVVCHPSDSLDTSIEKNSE

[5] = Blood clearance in Wistar rat at 1 mg/kg, iv and 3 mg/kg, po; format: ADME, organism-based; settings: whole blood
Method in brief: (§2)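 Pharmacokinetics in Wistar rats, with intravenous dosing at 1 mg/kg in a vehicle of 1% DMSO and 99% plasma.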

[6] = Half life in Wistar rat at 1 mg/kg, iv and 3 mg/kg, po; format: ADME, organism-based; settings: in vivo; method in brief: as §2
[7] = Oral bioavailability in Wistar rat at 3 mg/kg; format: ADME, organism-based; settings: in vivo
[8] = test system: Rattus norvegicus; assay: Diuretic activity in Wistar rat assessed as urine volume at 0.3 mg/kg, iv administered after 7 days of acclimatization; format: functional, organism-based; set-up: dose 0.3 mg/kg
Method in brief: (§3)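 Wistar rats received compound intravenously in 1 ml/kg vehicle (40% PEG400, 60% Tris buffer), 6–8 animals per dose group, at doses between 0.1 and 3.0 mg/kg. Urine was collected at the cage bottom into collecting tubes, usually over 4 h. Volume was measured, and sodium and potassium were read by flame photometer.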

[9] = test system: Rattus norvegicus; assay: Natriuretic activity in Wistar rat assessed as increase in natriuresis at 0.1 mg/kg, iv administered after 7 days of acclimatization; format: functional, organism-based; set-up: dose 0.1 mg/kg; method in brief: as §3
[10] = test system: Mus musculus; assay: Anticonvulsant activity in mouse assessed as inhibition of maximal electroshock-induced convulsion at 30 mg/kg, iv by MES test; format: functional, organism-based; set-up: dose 30 mg/kg
[11] = test system: Mus musculus; assay: Anticonvulsant activity in mouse assessed as inhibition of pentylenetetrazole-induced convulsion at 30 mg/kg, iv; format: functional, organism-based; set-up: dose 30 mg/kg
[12] = Selectivity ratio of IC50 for adenosine A2B receptor to IC50 for adenosine A1 receptor

Adenosine receptor A2a, sequence (P29274 whole entry): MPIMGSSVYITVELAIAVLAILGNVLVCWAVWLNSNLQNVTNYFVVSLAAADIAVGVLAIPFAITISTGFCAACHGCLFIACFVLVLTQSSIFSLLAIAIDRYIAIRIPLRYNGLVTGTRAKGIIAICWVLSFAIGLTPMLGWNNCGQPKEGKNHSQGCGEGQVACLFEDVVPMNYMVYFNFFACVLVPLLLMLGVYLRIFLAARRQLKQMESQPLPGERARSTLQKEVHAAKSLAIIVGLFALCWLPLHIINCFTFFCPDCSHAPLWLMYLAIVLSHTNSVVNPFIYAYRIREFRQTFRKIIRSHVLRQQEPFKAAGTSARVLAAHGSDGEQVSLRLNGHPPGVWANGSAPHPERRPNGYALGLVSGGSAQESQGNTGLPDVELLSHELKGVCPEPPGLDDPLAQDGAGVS

Compound | IC50 [1] [µM] | IC50 [2] [µM] | IC50 [3] [µM] | also measured
COc1ccc(-c2c(C)nn(-c3ccccc3C)c2Nc2ccc(OC)cc2C(=O)O)cc1 | 0.306 | – | – | –
Cc1ccccc1-n1nc(C)c(-c2cc(F)c3nccnc3c2)c1Nc1ccccc1C(=O)O | – | > 50 | > 50 | IC50 [4]: > 10 µM; clearance [5]: 9.5 mL/min/kg; half-life [6]: 1.8 h; bioavailability [7]: 97%; Activity [8]: Active; Activity [9]: Active; Activity [10]: inactive; Activity [11]: inactive; Ratio IC50 [12]: > 83000
COc1ccc(Nc2c(-c3ccc4c(c3)OCCO4)c(C)nn2-c2ccccc2C)c(C(=O)O)c1 | 0.027 | – | – | –
COc1ccc(Nc2c(-c3ccc(OC)c(OC)c3)c(C)nn2-c2ccccc2C)c(C(=O)O)c1 | 0.233 | – | – | –
COc1ccc(Nc2c(-c3ccc(C)c(C)c3)c(C)nn2-c2ccccc2C)c(C(=O)O)c1 | 0.568 | – | – | –
COc1ccc(Nc2c(-c3ccc(F)c(F)c3)c(C)nn2-c2ccccc2C)c(C(=O)O)c1 | 0.294 | – | – | –
CCc1ccccc1-n1nc(C)c(-c2ccc3nccnc3c2)c1Nc1ccc(OC)cc1C(=O)O | 0.0064 | > 50 | > 50 | –
Cc1ccc(Nc2c(-c3ccc4nccnc4c3)c(C)nn2-c2ccccc2C)c(C(=O)O)c1 | 0.0051 | > 50 | > 50 | –
COc1ccc(Nc2c(-c3ccc(C)cc3)c(C)nn2-c2ccccc2C)c(C(=O)O)c1 | 0.00316 | – | – | –
Cc1ccccc1-n1ncc(-c2ccc3nccnc3c2)c1Nc1ccccc1C(=O)O | 0.277 | > 50 | > 50 | –
COc1ccc(Nc2c(-c3ccc4nccnc4c3)c(C)nn2-c2ccccc2Cl)c(C(=O)O)c1 | 0.0073 | > 50 | > 50 | –
Cc1ccccc1-n1nc(C)c(-c2ccc3nccnc3c2)c1Nc1ccc(Cl)cc1C(=O)O | 0.016 | > 50 | > 50 | –
Cc1ccccc1-n1nc(C)c(-c2ccc3nccnc3c2)c1Nc1ccccc1C(=O)O | 0.008 | > 50 | > 50 | –
COc1ccc(Nc2c(-c3ccc4nccnc4c3)c(C)nn2-c2ccccc2C)c(C(=O)O)c1 | 0.0032 | > 50 | > 50 | IC50 [4]: 13 µM; clearance [5]: 43.7 mL/min/kg; half-life [6]: 0.4 h; bioavailability [7]: 20%
COc1ccc(Nc2c(-c3ccc(F)cc3)c(C)nn2-c2ccccc2C)c(C(=O)O)c1 | 0.00139 | – | – | –
COc1ccc(Nc2c(-c3ccc4nccnc4c3)c(C)nn2C2CCCCC2)c(C(=O)O)c1 | 0.435 | > 50 | > 50 | –
Cc1ccccc1-n1nc(C(F)(F)F)c(-c2ccc3nccnc3c2)c1Nc1ccccc1C(=O)O | 0.009 | > 50 | 19 | –
COc1ccc(Nc2c(-c3ccc4nccnc4c3)c(C)nn2-c2ccccc2)c(C(=O)O)c1 | 0.0028 | 5.5 | 1.1 | –
CCc1nn(-c2ccccc2C)c(Nc2ccccc2C(=O)O)c1-c1ccc2nccnc2c1 | 0.013 | > 50 | > 50 | –
COc1ccc(Nc2c(-c3ccc(C(C)=O)cc3)c(C)nn2-c2ccccc2C)c(C(=O)O)c1 | 0.04 | – | – | clearance [5]: 66.7 mL/min/kg; half-life [6]: 1.5 h; bioavailability [7]: 20%
COc1ccc(Nc2c(-c3ccc4c(c3)OCO4)c(C)nn2-c2ccccc2C)c(C(=O)O)c1 | 0.231 | – | – | –
